Laboratory results: publication PMC11583631 (RSC Advances, 2024)
Like-named read-outs stand apart in the source and are kept apart here.

Columns and labels:
[1] = test system: bacterial tyrosinase enzyme; experiment: in vitro bacterial tyrosinase inhibition assay; assay type: biochemical; conditions: L-tyrosine substrate; for Percentage inhibition: 37 °C, absorbance 475 nm; for IC50: by extrapolation of the graph
tyrosinase enzyme = experiment: kinetic studies; assay type: biochemical, bacterial; conditions: Lineweaver–Burk and Dixon plots, tyrosine 0.1–1 mM
Outline: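 Isolated bacterial tyrosinase; pre-incubation and measurement timing as in the main inhibition assay. Lineweaver–Burk: 1/V vs 1/[S]. Ki (EI) and Ki′ (ESI) from secondary plots of slope and intercept vs inhibitor concentration. Dixon plot (1/V vs inhibitor concentration) confirmed inhibition type.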

[2] = target: bacterial tyrosinase enzyme; conditions: standard inhibitors; ref [50]; cited from earlier work

Structure (SMILES)	Percentage inhibition [1]	IC50 [1] [µM]	type of inhibition (tyrosinase enzyme)	IC50 [2] [µM]
COc1ccc(OC)c(NC(=O)CSc2nnc(-c3cc4c(ccc5ccccc54)o3)n2-c2ccccc2)c1 [20d, N-(2,5-dimethoxyphenyl)-2-((5-(naphtho[2,1-b]furan-2-yl)-4-phenyl-4H-1,2,4-triazol-3-yl)thio)acetamide]	22.77 ± 0.17			
CCNC(=O)CSc1nnc(-c2cc3c(ccc4ccccc43)o2)n1-c1ccccc1 [20c, N-ethyl-2-((5-(naphtho[2,1-b]furan-2-yl)-4-phenyl-4H-1,2,4-triazol-3-yl)thio)acetamide]	22.62 ± 0.30			
O=C(CSc1nnc(-c2cc3c(ccc4ccccc43)o2)n1-c1ccccc1)N1CCOCC1 [20i, 1-Morpholino-2-((5-(naphtho[2,1-b]furan-2-yl)-4-phenyl-4H-1,2,4-triazol-3-yl)thio)ethanone]	30.55 ± 0.1	1.99 ± 0.07		
O=C(CSc1nnc(-c2cc3c(ccc4ccccc43)o2)n1-c1ccccc1)Nc1ccccc1Cl [20f, N-(2-chlorophenyl)-2-((5-(naphtho[2,1-b]furan-2-yl)-4-phenyl-4H-1,2,4-triazol-3-yl)thio)acetamide]	32.34 ± 0.07	0.51 ± 0.12	non-competitively	
O=C(CSc1nnc(-c2cc3c(ccc4ccccc43)o2)n1-c1ccccc1)Nc1ccc(F)cc1 [20h, N-(4-fluorophenyl)-2-((5-(naphtho[2,1-b]furan-2-yl)-4-phenyl-4H-1,2,4-triazol-3-yl)thio)acetamide]	13.92 ± 0.11	9.36 ± 0.06		
Cc1ccc(C)c(NC(=O)CSc2nnc(-c3cc4c(ccc5ccccc54)o3)n2-c2ccccc2)c1 [20b, N-(2,5-dimethylphenyl)-2-((5-(naphtho[2,1-b]furan-2-yl)-4-phenyl-4H-1,2,4-triazol-3-yl)thio)acetamide]	31.40 ± 0.25			
CCN(CC)C(=O)CSc1nnc(-c2cc3c(ccc4ccccc43)o2)n1-c1ccccc1 [20j, N,N-diethyl-2-((5-(naphtho[2,1-b]furan-2-yl)-4-phenyl-4H-1,2,4-triazol-3-yl)thio)acetamide]	2.61 ± 0.50	23.03 ± 0.18		
CCCCc1ccc(NC(=O)CSc2nnc(-c3cc4c(ccc5ccccc54)o3)n2-c2ccccc2)cc1 [20a, N-(4-butylphenyl)-2-((5-(naphtho[2,1-b]furan-2-yl)-4-phenyl-4H-1,2,4-triazol-3-yl)thio)acetamide]	22.84 ± 0.05			
O=C1O[C@H]([C@@H](O)CO)C(O)=C1O [Ascorbic acid, reference compound]	58.66 ± 1.00			11.5 ± 1
COc1ccccc1NC(=O)CSc1nnc(-c2cc3c(ccc4ccccc43)o2)n1-c1ccccc1 [20g, N-(2-methoxyphenyl)-2-((5-(naphtho[2,1-b]furan-2-yl)-4-phenyl-4H-1,2,4-triazol-3-yl)thio)acetamide]	5.40 ± 0.05	12.9 ± 0.15		
O=c1cc(CO)occ1O [Kojic acid, reference compound]	6.80 ± 0.58			30.3 ± 0.75
